The text below walks through data of ChEMBL document CHEMBL2417369, “Synthesis and evaluation of heteroaryl substituted diazaspirocycles as scaffolds to probe the ATP-binding site of protein kinases” (Bioorg Med Chem, 2013).

Test [1] has as its target T1, Serine/threonine-protein kinase Nek2 (Homo sapiens) (UniProt P51955).
T1 sequence (whole entry): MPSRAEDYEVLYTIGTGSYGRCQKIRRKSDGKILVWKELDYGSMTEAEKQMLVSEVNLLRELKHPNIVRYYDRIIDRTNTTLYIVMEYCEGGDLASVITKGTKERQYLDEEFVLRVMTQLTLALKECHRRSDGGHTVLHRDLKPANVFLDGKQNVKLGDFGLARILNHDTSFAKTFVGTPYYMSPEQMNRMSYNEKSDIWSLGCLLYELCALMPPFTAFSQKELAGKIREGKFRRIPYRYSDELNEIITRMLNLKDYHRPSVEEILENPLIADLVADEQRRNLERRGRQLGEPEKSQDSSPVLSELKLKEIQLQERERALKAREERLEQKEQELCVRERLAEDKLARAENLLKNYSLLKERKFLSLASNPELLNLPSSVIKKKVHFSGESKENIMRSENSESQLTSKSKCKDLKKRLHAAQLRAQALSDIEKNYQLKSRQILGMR
The test can be described thus: Inhibition of NEK2 (unknown origin) at 30 uM by microfluidic mobility shift assay relative to control. In a few lines:
(§1)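 Single-point screen at 30 µM test compound across a 24-kinase panel in a microfluidic assay format. ATP was set near each enzyme's Km,[ATP]. […] The pan-AGC inhibitor H-89 served as an internal control on every assay plate.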

Test [2] is filed under the species Homo sapiens. Description: Inhibition of CSNK1 (unknown origin) at 30 uM by microfluidic mobility shift assay relative to control. In a few lines: as §1
Test [3] has as its target T2, Serine/threonine-protein kinase BRSK1 (Homo sapiens) (UniProt Q8TDC3).
T2 sequence (whole entry): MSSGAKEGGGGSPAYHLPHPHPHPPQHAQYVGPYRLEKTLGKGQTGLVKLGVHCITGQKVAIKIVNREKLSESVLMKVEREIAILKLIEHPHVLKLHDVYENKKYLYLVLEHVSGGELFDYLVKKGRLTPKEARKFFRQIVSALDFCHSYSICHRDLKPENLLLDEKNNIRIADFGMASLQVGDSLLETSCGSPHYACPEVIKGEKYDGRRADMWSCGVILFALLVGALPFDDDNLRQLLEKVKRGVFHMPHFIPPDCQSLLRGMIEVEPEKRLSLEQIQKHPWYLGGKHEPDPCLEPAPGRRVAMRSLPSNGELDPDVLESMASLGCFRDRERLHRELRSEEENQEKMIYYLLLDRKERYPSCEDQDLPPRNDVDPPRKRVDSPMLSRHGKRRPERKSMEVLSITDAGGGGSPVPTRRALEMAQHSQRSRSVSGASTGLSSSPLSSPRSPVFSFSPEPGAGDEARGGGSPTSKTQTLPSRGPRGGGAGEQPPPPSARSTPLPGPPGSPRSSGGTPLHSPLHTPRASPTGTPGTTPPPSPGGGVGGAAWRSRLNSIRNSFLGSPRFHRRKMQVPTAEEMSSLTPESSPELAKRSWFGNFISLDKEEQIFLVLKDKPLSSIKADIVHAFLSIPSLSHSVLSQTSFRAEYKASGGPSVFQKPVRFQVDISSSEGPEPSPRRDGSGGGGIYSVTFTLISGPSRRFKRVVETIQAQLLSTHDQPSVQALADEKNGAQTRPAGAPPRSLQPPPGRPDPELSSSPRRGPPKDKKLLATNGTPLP
The test can be described thus: Inhibition of BRSK1 (unknown origin) at 30 uM by microfluidic mobility shift assay relative to control. In a few lines:
as §1

Test [4] has as its target Serine/threonine-protein kinase MARK1 (Homo sapiens) (UniProt Q9P0L2). The test can be described thus: Inhibition of MARK1 (unknown origin) at 30 uM by microfluidic mobility shift assay relative to control. In a few lines: as §1
Test [5] addresses AMP-activated protein kinase, AMPK (Homo sapiens) (UniProt P54646+O43741+P54619+Q9UGJ0+Q9Y478+Q13131+Q9UGI9). Description: Inhibition of AMPK (unknown origin) at 30 uM by microfluidic mobility shift assay relative to control. In kind it is protein-complex assay. In a few lines:
as §1

The target in test [6] is Ribosomal protein S6 kinase beta-1 (Homo sapiens) (UniProt P23443). The test can be described thus: Inhibition of p70S6K (unknown origin) at 30 uM by microfluidic mobility shift assay relative to control. In a few lines: (§2)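 Single-point screen against a 24-kinase panel in a commercial microfluidic assay format. Compounds were tested at 30 µM, with ATP at approximately the Km,[ATP] of each enzyme. H-89 was included on each assay plate as an internal control.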

Test [7] has as its target Cyclin-dependent kinase 2 (Homo sapiens) (UniProt P24941). Description: Inhibition of CDK2 (unknown origin) at 30 uM by microfluidic mobility shift assay relative to control. In a few lines:
as §1

Test [8] deals with Serine/threonine-protein kinase MARK2 (Homo sapiens) (UniProt Q7KZI7). The test can be described thus: Inhibition of MARK2 (unknown origin) at 30 uM by microfluidic mobility shift assay relative to control. In a few lines: as §1
The target of test [9] is Protein kinase C alpha type (Homo sapiens) (UniProt P17252). The test can be described thus: Inhibition of PKCalpha (unknown origin) at 30 uM by microfluidic mobility shift assay relative to control. In a few lines:
as §1

Test [10] deals with T3, Serine/threonine-protein kinase Sgk1 (Homo sapiens) (UniProt O00141).
T3 sequence (whole entry): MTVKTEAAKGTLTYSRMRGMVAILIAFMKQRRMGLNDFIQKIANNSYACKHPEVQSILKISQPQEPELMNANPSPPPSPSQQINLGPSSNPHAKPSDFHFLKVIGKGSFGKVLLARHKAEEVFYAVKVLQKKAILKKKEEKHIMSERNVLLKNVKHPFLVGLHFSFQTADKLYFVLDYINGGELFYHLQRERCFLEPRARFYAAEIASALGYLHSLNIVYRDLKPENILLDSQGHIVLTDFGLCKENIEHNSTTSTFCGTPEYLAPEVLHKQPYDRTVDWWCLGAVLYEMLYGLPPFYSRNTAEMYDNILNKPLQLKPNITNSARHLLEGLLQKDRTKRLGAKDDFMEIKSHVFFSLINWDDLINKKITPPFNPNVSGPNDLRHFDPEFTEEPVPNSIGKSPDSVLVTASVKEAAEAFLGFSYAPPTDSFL
The test can be described thus: Inhibition of SGK1 (unknown origin) at 30 uM by microfluidic mobility shift assay relative to control. In a few lines:
as §2

The subject of test [11] is Fibroblast growth factor receptor 2 (Homo sapiens), P21802 [N549H]. The test can be described thus: Inhibition of FGFR2 N549H mutant (unknown origin) at 30 uM by microfluidic mobility shift assay relative to control. In a few lines: as §1
Test [12] concerns the target Mitogen-activated protein kinase 3 (Homo sapiens, UniProt P27361). Description: Inhibition of MAPK3 (unknown origin) at 30 uM by microfluidic mobility shift assay relative to control. In a few lines:
as §1

The target of test [13] is Calcium/calmodulin-dependent protein kinase type II subunit gamma (Homo sapiens) (UniProt Q13555). The test can be described thus: Inhibition of CAMK2gamma (unknown origin) at 30 uM by microfluidic mobility shift assay relative to control.
The target of test [14] is Serine/threonine-protein kinase PAK 2 (Homo sapiens) (UniProt Q13177). The test can be described thus: Inhibition of PAK2 (unknown origin) at 30 uM by microfluidic mobility shift assay relative to control. In a few lines:
as §1

The species entered for test [15] is Homo sapiens. The test can be described thus: Inhibition of DCAMK (unknown origin) at 30 uM by microfluidic mobility shift assay relative to control. In a few lines:
as §1

Sequence of Serine/threonine-protein kinase MARK2 (Homo sapiens) (Q7KZI7 whole entry): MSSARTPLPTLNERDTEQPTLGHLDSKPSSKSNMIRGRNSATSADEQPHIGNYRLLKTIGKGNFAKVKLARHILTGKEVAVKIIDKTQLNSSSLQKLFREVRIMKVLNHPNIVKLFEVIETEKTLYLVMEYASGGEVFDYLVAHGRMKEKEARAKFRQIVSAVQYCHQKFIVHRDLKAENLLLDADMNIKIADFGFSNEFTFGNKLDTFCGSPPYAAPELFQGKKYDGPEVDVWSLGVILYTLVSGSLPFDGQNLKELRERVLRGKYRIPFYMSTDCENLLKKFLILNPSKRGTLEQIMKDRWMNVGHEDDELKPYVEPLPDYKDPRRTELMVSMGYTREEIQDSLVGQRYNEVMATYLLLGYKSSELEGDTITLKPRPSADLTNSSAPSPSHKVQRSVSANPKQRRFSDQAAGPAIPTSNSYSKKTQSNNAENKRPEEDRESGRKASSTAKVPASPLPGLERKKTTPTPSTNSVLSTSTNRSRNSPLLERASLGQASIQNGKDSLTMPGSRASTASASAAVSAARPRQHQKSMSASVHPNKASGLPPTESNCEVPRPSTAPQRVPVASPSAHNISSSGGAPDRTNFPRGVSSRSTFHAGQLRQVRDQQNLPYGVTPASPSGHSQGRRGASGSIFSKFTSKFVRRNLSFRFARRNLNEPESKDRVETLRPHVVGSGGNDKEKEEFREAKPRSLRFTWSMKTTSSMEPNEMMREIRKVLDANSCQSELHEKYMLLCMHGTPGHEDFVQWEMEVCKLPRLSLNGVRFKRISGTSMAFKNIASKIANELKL
Sequence of Calcium/calmodulin-dependent protein kinase type II subunit gamma (Homo sapiens) (Q13555 whole entry, looked up): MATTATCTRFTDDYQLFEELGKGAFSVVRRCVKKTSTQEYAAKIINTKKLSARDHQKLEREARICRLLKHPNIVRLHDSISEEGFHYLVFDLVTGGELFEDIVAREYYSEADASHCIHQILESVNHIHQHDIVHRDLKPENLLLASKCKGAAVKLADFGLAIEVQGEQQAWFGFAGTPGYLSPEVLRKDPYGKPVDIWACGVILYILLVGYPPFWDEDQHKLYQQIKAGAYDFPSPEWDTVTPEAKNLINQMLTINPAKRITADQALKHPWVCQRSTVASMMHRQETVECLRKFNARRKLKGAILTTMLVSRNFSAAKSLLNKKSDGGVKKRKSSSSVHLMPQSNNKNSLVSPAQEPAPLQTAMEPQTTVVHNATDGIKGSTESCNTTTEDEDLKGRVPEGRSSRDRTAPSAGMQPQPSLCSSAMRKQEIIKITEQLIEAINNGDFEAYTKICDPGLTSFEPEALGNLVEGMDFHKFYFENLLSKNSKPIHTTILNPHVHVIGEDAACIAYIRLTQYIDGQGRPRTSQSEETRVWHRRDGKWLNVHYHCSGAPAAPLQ
Sequence of Mitogen-activated protein kinase 3 (P27361 whole entry): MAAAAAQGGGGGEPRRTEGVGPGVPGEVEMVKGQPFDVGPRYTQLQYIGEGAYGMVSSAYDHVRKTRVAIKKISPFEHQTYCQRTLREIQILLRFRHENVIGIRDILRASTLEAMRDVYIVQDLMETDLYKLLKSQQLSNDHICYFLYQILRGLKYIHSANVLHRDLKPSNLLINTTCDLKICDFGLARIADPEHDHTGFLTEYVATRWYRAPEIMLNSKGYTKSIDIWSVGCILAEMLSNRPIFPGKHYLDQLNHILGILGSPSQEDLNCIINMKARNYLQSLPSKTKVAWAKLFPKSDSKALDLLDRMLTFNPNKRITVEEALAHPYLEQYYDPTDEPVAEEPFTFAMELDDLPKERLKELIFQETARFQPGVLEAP
Sequence of Serine/threonine-protein kinase PAK 2 (Homo sapiens) (Q13177 whole entry): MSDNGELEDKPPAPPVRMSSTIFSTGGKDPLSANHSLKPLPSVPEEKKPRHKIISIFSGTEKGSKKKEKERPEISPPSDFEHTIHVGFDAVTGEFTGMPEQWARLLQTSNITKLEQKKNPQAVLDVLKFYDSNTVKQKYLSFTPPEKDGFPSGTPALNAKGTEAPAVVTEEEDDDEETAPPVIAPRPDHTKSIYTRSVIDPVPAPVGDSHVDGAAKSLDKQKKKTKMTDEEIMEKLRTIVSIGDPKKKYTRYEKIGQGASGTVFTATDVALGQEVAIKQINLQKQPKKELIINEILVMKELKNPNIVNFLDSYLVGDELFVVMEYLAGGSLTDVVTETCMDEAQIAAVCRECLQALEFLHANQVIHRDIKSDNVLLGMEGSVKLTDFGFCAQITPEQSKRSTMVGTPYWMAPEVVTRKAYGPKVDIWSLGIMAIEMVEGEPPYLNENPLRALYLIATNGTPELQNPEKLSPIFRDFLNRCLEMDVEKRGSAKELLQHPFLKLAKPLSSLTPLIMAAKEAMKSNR
Sequence of Ribosomal protein S6 kinase beta-1 (Homo sapiens) (P23443 whole entry, looked up): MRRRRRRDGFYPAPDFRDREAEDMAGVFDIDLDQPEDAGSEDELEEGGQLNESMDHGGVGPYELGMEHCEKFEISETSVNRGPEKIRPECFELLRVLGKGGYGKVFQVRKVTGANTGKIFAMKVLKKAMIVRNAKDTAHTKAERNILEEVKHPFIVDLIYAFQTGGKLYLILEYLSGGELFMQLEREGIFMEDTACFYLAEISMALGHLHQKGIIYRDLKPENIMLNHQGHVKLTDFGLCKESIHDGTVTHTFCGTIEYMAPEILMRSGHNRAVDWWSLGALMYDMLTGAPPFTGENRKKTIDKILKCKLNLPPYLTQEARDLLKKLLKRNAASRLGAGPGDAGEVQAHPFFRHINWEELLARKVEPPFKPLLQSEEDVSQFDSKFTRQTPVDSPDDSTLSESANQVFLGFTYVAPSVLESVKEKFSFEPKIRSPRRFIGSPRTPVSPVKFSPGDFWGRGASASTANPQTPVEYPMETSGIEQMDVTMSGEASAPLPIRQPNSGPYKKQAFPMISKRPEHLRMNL
Sequence of Fibroblast growth factor receptor 2 (Homo sapiens), P21802 [N549H] (P21802 whole entry N549H): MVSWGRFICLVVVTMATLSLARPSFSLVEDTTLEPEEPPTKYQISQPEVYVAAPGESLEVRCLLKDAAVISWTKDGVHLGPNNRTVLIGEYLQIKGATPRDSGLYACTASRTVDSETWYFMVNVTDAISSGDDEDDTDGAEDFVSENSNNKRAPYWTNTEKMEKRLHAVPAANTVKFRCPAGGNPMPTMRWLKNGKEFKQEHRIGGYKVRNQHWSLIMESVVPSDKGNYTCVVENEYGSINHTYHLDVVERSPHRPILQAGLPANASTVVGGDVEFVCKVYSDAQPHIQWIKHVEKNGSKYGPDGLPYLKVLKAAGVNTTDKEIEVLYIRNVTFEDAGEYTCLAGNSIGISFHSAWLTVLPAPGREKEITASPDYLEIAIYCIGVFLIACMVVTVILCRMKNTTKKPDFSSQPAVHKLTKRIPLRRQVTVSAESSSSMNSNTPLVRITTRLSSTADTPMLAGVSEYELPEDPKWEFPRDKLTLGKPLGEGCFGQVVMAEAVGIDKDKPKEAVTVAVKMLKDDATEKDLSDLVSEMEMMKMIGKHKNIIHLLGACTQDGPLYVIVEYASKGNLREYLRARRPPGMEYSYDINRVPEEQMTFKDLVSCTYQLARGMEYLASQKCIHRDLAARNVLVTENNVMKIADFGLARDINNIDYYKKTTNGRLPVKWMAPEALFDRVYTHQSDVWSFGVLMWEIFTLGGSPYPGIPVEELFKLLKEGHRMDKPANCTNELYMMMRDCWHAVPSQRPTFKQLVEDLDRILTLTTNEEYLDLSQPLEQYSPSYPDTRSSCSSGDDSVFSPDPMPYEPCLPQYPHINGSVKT

The inhibition is the percentage by which the read-out fell short of the control. In the case of `c1ccc(C2CCNC3(CCN(c4ncnc5[nH]cnc45)CC3)C2)cc1` (racemic), the inhibition was 14% in test [1]; 11% in the test filed under Homo sapiens [2]; 13% in test [3]; 89% in [4]; 66% in test [5]; 95% in [6]. Also, the inhibition in test [7] came to 19%; in test [8], 72%; in test [9], 59%; in test [10] it was 41%; in [11], 20%; in [12] it was 13%. For the same molecule, the inhibition in test [13] stood at 18%; in [14], 20%; in the test listed under Homo sapiens [15], 17%.
`c1ccc(CC2CCC3(CCN(c4ncnc5[nH]cnc45)CC3)NC2)cc1` (racemic): the inhibition is 7% in test [1]; 14% in the test listed under Homo sapiens [2]; 10% in test [3]; 0% in test [4]; 70% in test [5]; 47% in test [6]. Besides, the inhibition in test [7] amounted to 15%; in test [8], 47%; in [9], 35%; in test [10], 15%; in test [11], 15%; in test [12], 7%. For the same molecule, the values for the inhibition (in test [13]; in [14]; in the test filed under Homo sapiens [15]) were 17%, 13% and 13%, respectively.
For `c1ccc(CC2CCNC3(CCN(c4ncnc5[nH]cnc45)CC3)C2)cc1` (racemic), the inhibition is 11% in test [1]; 11% in the test filed under Homo sapiens [2]; 16% in test [3]; 99% in test [4]; 78% in [5]; 98% in [6]. For the same molecule, the inhibition was found to be 21% in [7]; 60% in [8]; 78% in [9]; 64% in [10]; 22% in test [11]; 9% in test [12]. Also, the values for the inhibition (in test [13]; in test [14]; in the test listed under Homo sapiens [15]) were 17%, 19% and 20%, respectively.
